Measured values pooled from the literature.
Organism: Staphylococcus aureus
Read-out: microbial growth

`C[n+]1ccc(/C=C2\Sc3ccccc3N2CCCN2CCCCC2)c2ccccc21.[I-]` has an MIC of 4 µg/mL (broth dilution; ATCCBAA44).
`O=C(O)CN1C(=O)/C(=C/c2ccc(-c3ccc(N(c4ccccc4)c4ccccc4)cc3)cc2)SC1=S` has an MIC of 3.9 µg/mL (broth dilution; ATCC43300).
`C/C=C(\C)c1cc(O)c(C)c(OC(=O)c2c(C)cc(O)c(Cl)c2O)c1` has an MIC of 8 µg/mL (broth dilution; CCARM3090).
`CC(C)Oc1c(NC(=O)c2ccc(NC(=O)[C@H](CC(N)=O)NC(=O)c3ccc(NC(=O)c4cc(C#N)cn4C)cc3)cc2)ccc(C(=O)Nc2ccc(C(=O)O)cc2)c1O` gave an MIC of 64 µg/mL (ATCC29213).
With `CCCN/C(=N/C)c1ccc(NC(=O)c2ccc(C(=O)Nc3ccc(/C(=N\C)NCCC)cc3)cc2)cc1` the MIC was 16 µg/mL.
The MIC of `CN(C)[C@@H]1C(O)=C(C(N)=O)C(=O)[C@@]2(O)C(O)=C3C(=O)c4c(O)cccc4[C@@](C)(O)[C@H]3C[C@@H]12` is reported as 0.15 µM (156; clinical isolate).
With `CNC(=O)c1nn(C)c2c1C(C)(C)Cc1cnc(Nc3ccc(N4CCN(C)CC4)cc3)nc1-2` the MIC was greater than 30 µM (NCTC8325).
With `CC(C)(O/N=C(\C(=O)N[C@@H]1C(=O)N2C(C(=O)[O-])=C(C[n+]3ccccc3)CS[C@H]12)c1csc(N)n1)C(=O)O` the MIC was greater than 128 µg/mL (MRSA; 18 h).
With `NCCCC[C@H](N)C(=O)Nc1ccc(-n2nc(C(F)(F)F)cc2-c2ccc3c(ccc4ccccc43)c2)cc1` the MIC was 4 µg/mL (broth dilution; ATCC29213; 24 h).
`Clc1ccc(C2(c3ccc(-c4cn[nH]c4)cc3)CCNCC2)cc1` gave an MIC of greater than 30 µM (NCTC8325).
`C/C=C(\C)c1cc(OC(=O)c2c(C)c(Cl)c(O)c(Cl)c2O)c(C)c(O)c1C(=O)O` gave an MIC of greater than 64 µg/mL (broth dilution; 16339).
`CC(=O)Nc1nc(C)c(-c2ccc(Cl)c(S(=O)(=O)NCCO)c2)s1` gave an MIC of greater than 30 µM (NCTC8325).
`CCOc1ccc(-c2nc3cc(-c4nc5cc(N6CCN(C)CC6)ccc5[nH]4)ccc3[nH]2)cc1` gave an MIC of 2 to 4 µg/mL (broth dilution; 33591; 24 h).
`COc1ccc2c3n(c(=NC(=O)c4cccnc4)nc2c1OC)CCN3` has an MIC of greater than 30 µM (NCTC8325).
With `c1ccc2[nH]c(-c3ccncc3)nc2c1` the MIC was 128 µg/mL (broth dilution; ATCC29213 MSSA).
The MIC of `CNC(=O)c1cc(Oc2ccc(NC(=O)Nc3ccc(Oc4ccccc4)cc3)cc2)ccn1` is reported as greater than 100 µM (NCTC8325).
`CCCCCCC#Cc1cncc(-c2nnc(SCc3ccc([N+](=O)[O-])o3)n2C2CC2)c1` gave an MIC of no less than 20 µg/mL (MRSA; drug-resistant strain).
`Cc1cc(C(=O)NOCCO)c(Nc2ccc(I)cc2F)n(C)c1=O` gave an MIC of greater than 30 µM (NCTC8325).
The MIC of `O=C(CCCCCC[P+](c1ccccc1)(c1ccccc1)c1ccccc1)Nc1cc(O)c(O)c(O)c1.[Br-]` is reported as 32 µg/mL (broth dilution; ATCC43300 MRSA; 18 h).
`CC(C)(C)c1cc(NC(=O)Nc2ccc(-c3cn4c(n3)sc3cc(OCCN5CCOCC5)ccc34)cc2)no1` gave an MIC of greater than 30 µM (NCTC8325).
`CCOc1ccc(-c2nc3ccc(C)cc3[nH]2)cc1` has an MIC of 128 µg/mL (broth dilution; ATCC29213 MSSA).
